ChEMBL document CHEMBL1671684, “In vitro resistance profile of the hepatitis C virus NS3/4A protease inhibitor TMC435” (Antimicrob Agents Chemother, 2010)

The compounds below were run on Hepatitis C virus (assay: Antiviral activity against Hepatitis C virus subtype 1b expressing NS3 T54A mutant infected in HuH7 cells after 48 hrs by luciferase reporter assay). Conditions: genotype 1b, Huh-7, 48 h.
Assay type: functional, organism-based, Hepacivirus hominis
In short: (§1)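 Genotype 1b con1 subgenomic bicistronic replicon (clone ET) with luciferase reporter and adaptive mutations E1202G, T1280I, K1846T, carrying site-directed NS3 single or double mutations. 10 μg wild-type or mutant replicon RNA electroporated into Huh7-lunet cells, seeded 4,000 cells/well over a nine-point inhibitor dilution series, 48 h at 37°C, 5% CO2, then luminescence read. EC50 taken as median of individual experiments; fold change relative to parental replicon EC50.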

Compound	EC50 [nM]
CCC[C@H](NC(=O)[C@@H]1[C@H]2CCC[C@H]2CN1C(=O)[C@@H](NC(=O)[C@@H](NC(=O)c1cnccn1)C1CCCCC1)C(C)(C)C)C(=O)C(=O)NC1CC1 [TELAPREVIR]	1560

Each compound was assayed on Hepatitis C virus (assay: Antiviral activity against Hepatitis C virus subtype 1b expressing NS3 D168N mutant infected in HuH7 cells after 48 hrs by luciferase reporter assay). Conditions: genotype 1b, Huh-7, 48 h.
Assay type: functional, organism-based, Hepacivirus hominis
In short: as §1

Compound	EC50 [nM]
CCC[C@H](NC(=O)[C@@H]1[C@H]2CCC[C@H]2CN1C(=O)[C@@H](NC(=O)[C@@H](NC(=O)c1cnccn1)C1CCCCC1)C(C)(C)C)C(=O)C(=O)NC1CC1 [TELAPREVIR]	147

These compounds were tested on Hepatitis C virus (assay: Antiviral activity against Hepatitis C virus subtype 1b expressing NS3 V36L mutant infected in HuH7 cells after 48 hrs by luciferase reporter assay). Conditions: genotype 1b, Huh-7, 48 h.
Assay type: functional, organism-based, Hepacivirus hominis
In short: as §1

Compound	EC50 [nM]
CCC[C@H](NC(=O)[C@@H]1[C@H]2CCC[C@H]2CN1C(=O)[C@@H](NC(=O)[C@@H](NC(=O)c1cnccn1)C1CCCCC1)C(C)(C)C)C(=O)C(=O)NC1CC1 [TELAPREVIR]	300

These compounds were tested on Hepatitis C virus (assay: Ratio of EC50 for Hepatitis C virus subtype 1b expressing NS3 D168A mutant to EC50 for Hepatitis C virus subtype 1b expressing WT NS3 infected in HuH7 cells after 48 hrs by luciferase reporter assay). Conditions: not given.
Assay type: functional, Hepacivirus hominis, genotype 1b, Huh-7
In short: as §1

Compound	Ratio EC50
CCC[C@H](NC(=O)[C@@H]1[C@H]2CCC[C@H]2CN1C(=O)[C@@H](NC(=O)[C@@H](NC(=O)c1cnccn1)C1CCCCC1)C(C)(C)C)C(=O)C(=O)NC1CC1 [TELAPREVIR]	0.4

What follows are compounds tested on Hepatitis C virus (assay: Ratio of EC50 for Hepatitis C virus subtype 1b expressing NS3 R155K mutant to EC50 for Hepatitis C virus subtype 1b expressing WT NS3 infected in HuH7 cells after 48 hrs by luciferase reporter assay). Conditions: not given.
Assay type: functional, Hepacivirus hominis, genotype 1b, Huh-7
In short: (§2)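 Transient replicon assay: site-directed single or multiple NS3 mutations engineered into genotype 1b (con1, clone ET) subgenomic bicistronic replicon with luciferase reporter and adaptive mutations E1202G, T1280I, K1846T. Huh7-lunet cells electroporated with 10 μg wild-type or mutant replicon RNA, seeded 4,000 cells/well with nine-point inhibitor dilution; 48 h, 37°C, 5% CO2; luminescence read-out. EC50 as median of individual experiments; fold change versus parental replicon EC50.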

Compound	Ratio EC50
CCC[C@H](NC(=O)[C@@H]1[C@H]2CCC[C@H]2CN1C(=O)[C@@H](NC(=O)[C@@H](NC(=O)c1cnccn1)C1CCCCC1)C(C)(C)C)C(=O)C(=O)NC1CC1 [TELAPREVIR]	10

These compounds were tested on Hepatitis C virus (assay: Ratio of EC50 for Hepatitis C virus subtype 1b expressing NS3 D168H mutant to EC50 for Hepatitis C virus subtype 1b expressing WT NS3 infected in HuH7 cells after 48 hrs by luciferase reporter assay). Conditions: not given.
Assay type: functional, Hepacivirus hominis, genotype 1b, Huh-7
In short: as §2

Compound	Ratio EC50
CCC[C@H](NC(=O)[C@@H]1[C@H]2CCC[C@H]2CN1C(=O)[C@@H](NC(=O)[C@@H](NC(=O)c1cnccn1)C1CCCCC1)C(C)(C)C)C(=O)C(=O)NC1CC1 [TELAPREVIR]	0.7

These compounds were tested on Hepatitis C virus (assay: Ratio of EC50 for Hepatitis C virus subtype 1b expressing NS3 R109K mutant to EC50 for Hepatitis C virus subtype 1b expressing WT NS3 infected in HuH7 cells after 48 hrs by luciferase reporter assay). Conditions: not given.
Assay type: functional, Hepacivirus hominis, genotype 1b, Huh-7
In short: as §2

Compound	Ratio EC50
CCC[C@H](NC(=O)[C@@H]1[C@H]2CCC[C@H]2CN1C(=O)[C@@H](NC(=O)[C@@H](NC(=O)c1cnccn1)C1CCCCC1)C(C)(C)C)C(=O)C(=O)NC1CC1 [TELAPREVIR]	0.8

These compounds were tested on Hepatitis C virus (assay: Ratio of EC50 for Hepatitis C virus subtype 1b expressing NS3 V36L mutant to EC50 for Hepatitis C virus subtype 1b expressing WT NS3 infected in HuH7 cells after 48 hrs by luciferase reporter assay). Conditions: not given.
Assay type: functional, Hepacivirus hominis, genotype 1b, Huh-7
In short: as §2

Compound	Ratio EC50
CCC[C@H](NC(=O)[C@@H]1[C@H]2CCC[C@H]2CN1C(=O)[C@@H](NC(=O)[C@@H](NC(=O)c1cnccn1)C1CCCCC1)C(C)(C)C)C(=O)C(=O)NC1CC1 [TELAPREVIR]	3.1

Each compound was assayed on Hepatitis C virus (assay: Antiviral activity against Hepatitis C virus subtype 1b expressing NS3 F43S mutant infected in HuH7 cells after 48 hrs by luciferase reporter assay). Conditions: genotype 1b, Huh-7, 48 h.
Assay type: functional, organism-based, Hepacivirus hominis
In short: as §1

Compound	EC50 [nM]
CCC[C@H](NC(=O)[C@@H]1[C@H]2CCC[C@H]2CN1C(=O)[C@@H](NC(=O)[C@@H](NC(=O)c1cnccn1)C1CCCCC1)C(C)(C)C)C(=O)C(=O)NC1CC1 [TELAPREVIR]	749

What follows are compounds tested on Hepatitis C virus (assay: Ratio of EC50 for Hepatitis C virus subtype 1b expressing NS3 A156V mutant to EC50 for Hepatitis C virus subtype 1b expressing WT NS3 infected in HuH7 cells after 48 hrs by luciferase reporter assay). Conditions: not given.
Assay type: functional, Hepacivirus hominis, genotype 1b, Huh-7
In short: as §1

Compound	Ratio EC50
CCC[C@H](NC(=O)[C@@H]1[C@H]2CCC[C@H]2CN1C(=O)[C@@H](NC(=O)[C@@H](NC(=O)c1cnccn1)C1CCCCC1)C(C)(C)C)C(=O)C(=O)NC1CC1 [TELAPREVIR]	112

Each compound was assayed on Hepatitis C virus (assay: Antiviral activity against Hepatitis C virus subtype 1b expressing NS3 D168Y mutant infected in HuH7 cells after 48 hrs by luciferase reporter assay). Conditions: genotype 1b, Huh-7, 48 h.
Assay type: functional, organism-based, Hepacivirus hominis
In short: as §1

Compound	EC50 [nM]
CCC[C@H](NC(=O)[C@@H]1[C@H]2CCC[C@H]2CN1C(=O)[C@@H](NC(=O)[C@@H](NC(=O)c1cnccn1)C1CCCCC1)C(C)(C)C)C(=O)C(=O)NC1CC1 [TELAPREVIR]	187

What follows are compounds tested on Hepatitis C virus (assay: Ratio of EC50 for Hepatitis C virus subtype 1b expressing NS3 Q80R mutant to EC50 for Hepatitis C virus subtype 1b expressing WT NS3 infected in HuH7 cells after 48 hrs by luciferase reporter assay). Conditions: not given.
Assay type: functional, Hepacivirus hominis, genotype 1b, Huh-7
In short: as §2

Compound	Ratio EC50
CCC[C@H](NC(=O)[C@@H]1[C@H]2CCC[C@H]2CN1C(=O)[C@@H](NC(=O)[C@@H](NC(=O)c1cnccn1)C1CCCCC1)C(C)(C)C)C(=O)C(=O)NC1CC1 [TELAPREVIR]	0.6

The compounds below were run on Hepatitis C virus (assay: Antiviral activity against Hepatitis C virus subtype 1b expressing NS3 D168H mutant infected in HuH7 cells after 48 hrs by luciferase reporter assay). Conditions: genotype 1b, Huh-7, 48 h.
Assay type: functional, organism-based, Hepacivirus hominis
In short: as §1

Compound	EC50 [nM]
CCC[C@H](NC(=O)[C@@H]1[C@H]2CCC[C@H]2CN1C(=O)[C@@H](NC(=O)[C@@H](NC(=O)c1cnccn1)C1CCCCC1)C(C)(C)C)C(=O)C(=O)NC1CC1 [TELAPREVIR]	102

These compounds were tested on Hepatitis C virus (assay: Antiviral activity against Hepatitis C virus subtype 1b expressing NS3 Q80G mutant infected in HuH7 cells after 48 hrs by luciferase reporter assay). Conditions: genotype 1b, Huh-7, 48 h.
Assay type: functional, organism-based, Hepacivirus hominis
In short: as §1

Compound	EC50 [nM]
CCC[C@H](NC(=O)[C@@H]1[C@H]2CCC[C@H]2CN1C(=O)[C@@H](NC(=O)[C@@H](NC(=O)c1cnccn1)C1CCCCC1)C(C)(C)C)C(=O)C(=O)NC1CC1 [TELAPREVIR]	202

These compounds were tested on Hepatitis C virus (assay: Ratio of EC50 for Hepatitis C virus subtype 1b expressing NS3 A156S mutant to EC50 for Hepatitis C virus subtype 1b expressing WT NS3 infected in HuH7 cells after 48 hrs by luciferase reporter assay). Conditions: not given.
Assay type: functional, Hepacivirus hominis, genotype 1b, Huh-7
In short: as §1

Compound	Ratio EC50
CCC[C@H](NC(=O)[C@@H]1[C@H]2CCC[C@H]2CN1C(=O)[C@@H](NC(=O)[C@@H](NC(=O)c1cnccn1)C1CCCCC1)C(C)(C)C)C(=O)C(=O)NC1CC1 [TELAPREVIR]	20

Each compound was assayed on Hepatitis C virus (assay: Ratio of EC50 for Hepatitis C virus subtype 1b expressing NS3 R155Q mutant to EC50 for Hepatitis C virus subtype 1b expressing WT NS3 infected in HuH7 cells after 48 hrs by luciferase reporter assay). Conditions: not given.
Assay type: functional, Hepacivirus hominis, genotype 1b, Huh-7
In short: as §2

Compound	Ratio EC50
CCC[C@H](NC(=O)[C@@H]1[C@H]2CCC[C@H]2CN1C(=O)[C@@H](NC(=O)[C@@H](NC(=O)c1cnccn1)C1CCCCC1)C(C)(C)C)C(=O)C(=O)NC1CC1 [TELAPREVIR]	2.5

Each compound was assayed on Hepatitis C virus (assay: Ratio of EC50 for Hepatitis C virus subtype 1b expressing NS3 D168Y mutant to EC50 for Hepatitis C virus subtype 1b expressing WT NS3 infected in HuH7 cells after 48 hrs by luciferase reporter assay). Conditions: not given.
Assay type: functional, Hepacivirus hominis, genotype 1b, Huh-7
In short: as §2

Compound	Ratio EC50
CCC[C@H](NC(=O)[C@@H]1[C@H]2CCC[C@H]2CN1C(=O)[C@@H](NC(=O)[C@@H](NC(=O)c1cnccn1)C1CCCCC1)C(C)(C)C)C(=O)C(=O)NC1CC1 [TELAPREVIR]	1.2

What follows are compounds tested on Hepatitis C virus (assay: Ratio of EC50 for Hepatitis C virus subtype 1b expressing NS3 Q80G mutant to EC50 for Hepatitis C virus subtype 1b expressing WT NS3 infected in HuH7 cells after 48 hrs by luciferase reporter assay). Conditions: not given.
Assay type: functional, Hepacivirus hominis, genotype 1b, Huh-7
In short: as §2

Compound	Ratio EC50
CCC[C@H](NC(=O)[C@@H]1[C@H]2CCC[C@H]2CN1C(=O)[C@@H](NC(=O)[C@@H](NC(=O)c1cnccn1)C1CCCCC1)C(C)(C)C)C(=O)C(=O)NC1CC1 [TELAPREVIR]	1.2

What follows are compounds tested on Hepatitis C virus (assay: Antiviral activity against Hepatitis C virus subtype 1b expressing NS3 R155G mutant infected in HuH7 cells after 48 hrs by luciferase reporter assay). Conditions: genotype 1b, Huh-7, 48 h.
Assay type: functional, organism-based, Hepacivirus hominis
In short: as §1

Compound	EC50 [µM]
CCC[C@H](NC(=O)[C@@H]1[C@H]2CCC[C@H]2CN1C(=O)[C@@H](NC(=O)[C@@H](NC(=O)c1cnccn1)C1CCCCC1)C(C)(C)C)C(=O)C(=O)NC1CC1 [TELAPREVIR]	9.63

What follows are compounds tested on Hepatitis C virus (assay: Ratio of EC50 for Hepatitis C virus subtype 1b expressing NS3 D168T mutant to EC50 for Hepatitis C virus subtype 1b expressing WT NS3 infected in HuH7 cells after 48 hrs by luciferase reporter assay). Conditions: not given.
Assay type: functional, Hepacivirus hominis, genotype 1b, Huh-7
In short: as §2

Compound	Ratio EC50
CCC[C@H](NC(=O)[C@@H]1[C@H]2CCC[C@H]2CN1C(=O)[C@@H](NC(=O)[C@@H](NC(=O)c1cnccn1)C1CCCCC1)C(C)(C)C)C(=O)C(=O)NC1CC1 [TELAPREVIR]	1

What follows are compounds tested on Hepatitis C virus (assay: Antiviral activity against Hepatitis C virus subtype 1b expressing NS3 Q80R mutant infected in HuH7 cells after 48 hrs by luciferase reporter assay). Conditions: genotype 1b, Huh-7, 48 h.
Assay type: functional, organism-based, Hepacivirus hominis
In short: as §1

Compound	EC50 [nM]
CCC[C@H](NC(=O)[C@@H]1[C@H]2CCC[C@H]2CN1C(=O)[C@@H](NC(=O)[C@@H](NC(=O)c1cnccn1)C1CCCCC1)C(C)(C)C)C(=O)C(=O)NC1CC1 [TELAPREVIR]	216
